The target in assay [1] is T1, Neprilysin (Mus musculus) (UniProt Q61391).
T1 sequence (whole entry): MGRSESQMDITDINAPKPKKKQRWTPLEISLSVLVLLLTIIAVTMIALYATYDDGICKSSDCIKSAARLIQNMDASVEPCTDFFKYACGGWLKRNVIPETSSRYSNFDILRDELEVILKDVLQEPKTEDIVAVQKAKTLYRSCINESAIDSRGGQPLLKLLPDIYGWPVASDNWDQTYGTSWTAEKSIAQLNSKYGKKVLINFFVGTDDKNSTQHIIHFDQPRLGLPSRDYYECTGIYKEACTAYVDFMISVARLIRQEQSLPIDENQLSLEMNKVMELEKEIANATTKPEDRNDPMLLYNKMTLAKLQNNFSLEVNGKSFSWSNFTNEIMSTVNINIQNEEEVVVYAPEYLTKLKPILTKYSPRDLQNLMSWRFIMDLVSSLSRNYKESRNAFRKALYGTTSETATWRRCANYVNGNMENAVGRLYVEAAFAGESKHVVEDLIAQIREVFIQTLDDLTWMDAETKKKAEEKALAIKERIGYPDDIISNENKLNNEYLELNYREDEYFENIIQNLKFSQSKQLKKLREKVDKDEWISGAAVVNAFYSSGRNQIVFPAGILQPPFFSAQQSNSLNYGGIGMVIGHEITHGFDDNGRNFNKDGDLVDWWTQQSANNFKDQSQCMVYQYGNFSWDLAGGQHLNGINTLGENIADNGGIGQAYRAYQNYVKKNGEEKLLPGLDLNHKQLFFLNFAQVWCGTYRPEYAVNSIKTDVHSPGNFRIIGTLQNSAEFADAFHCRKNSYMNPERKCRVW
As to the kind of experiment: Inhibition of Neutral Endopeptidase activity was measured by using the displacement of [3H]-HACBOGly from mouse kidney after 1 hr oral administration. The arrangement: scale not given: the % may be the effect or the level left. Put shortly: (§1)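 Mice dosed orally at 2.6 X 10-6 mol/kg in 10% ethanol/10% cremophor/80% water. [3H]HACBOGly (1 uCi) injected iv at intervals after dosing. Kidneys taken 15 min later, homogenized in 50 mM Tris-HCl pH 7.4 at 4 °C and filtered, radioactivity counted. Inhibition expressed as percent displacement versus control. Nonspecific binding defined with coinjected retrothiorphan (10.000 eq).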

Assay [2] concerns Mus musculus. Briefly: In vivo inhibition of lung ACE was observed at 60 min after oral administration. In kind it is functional. The arrangement: concentration or dose not given beside the values.
Assay [3] concerns the target T2, Angiotensin-converting enzyme (Mus musculus) (UniProt P09470).
T2 sequence (whole entry): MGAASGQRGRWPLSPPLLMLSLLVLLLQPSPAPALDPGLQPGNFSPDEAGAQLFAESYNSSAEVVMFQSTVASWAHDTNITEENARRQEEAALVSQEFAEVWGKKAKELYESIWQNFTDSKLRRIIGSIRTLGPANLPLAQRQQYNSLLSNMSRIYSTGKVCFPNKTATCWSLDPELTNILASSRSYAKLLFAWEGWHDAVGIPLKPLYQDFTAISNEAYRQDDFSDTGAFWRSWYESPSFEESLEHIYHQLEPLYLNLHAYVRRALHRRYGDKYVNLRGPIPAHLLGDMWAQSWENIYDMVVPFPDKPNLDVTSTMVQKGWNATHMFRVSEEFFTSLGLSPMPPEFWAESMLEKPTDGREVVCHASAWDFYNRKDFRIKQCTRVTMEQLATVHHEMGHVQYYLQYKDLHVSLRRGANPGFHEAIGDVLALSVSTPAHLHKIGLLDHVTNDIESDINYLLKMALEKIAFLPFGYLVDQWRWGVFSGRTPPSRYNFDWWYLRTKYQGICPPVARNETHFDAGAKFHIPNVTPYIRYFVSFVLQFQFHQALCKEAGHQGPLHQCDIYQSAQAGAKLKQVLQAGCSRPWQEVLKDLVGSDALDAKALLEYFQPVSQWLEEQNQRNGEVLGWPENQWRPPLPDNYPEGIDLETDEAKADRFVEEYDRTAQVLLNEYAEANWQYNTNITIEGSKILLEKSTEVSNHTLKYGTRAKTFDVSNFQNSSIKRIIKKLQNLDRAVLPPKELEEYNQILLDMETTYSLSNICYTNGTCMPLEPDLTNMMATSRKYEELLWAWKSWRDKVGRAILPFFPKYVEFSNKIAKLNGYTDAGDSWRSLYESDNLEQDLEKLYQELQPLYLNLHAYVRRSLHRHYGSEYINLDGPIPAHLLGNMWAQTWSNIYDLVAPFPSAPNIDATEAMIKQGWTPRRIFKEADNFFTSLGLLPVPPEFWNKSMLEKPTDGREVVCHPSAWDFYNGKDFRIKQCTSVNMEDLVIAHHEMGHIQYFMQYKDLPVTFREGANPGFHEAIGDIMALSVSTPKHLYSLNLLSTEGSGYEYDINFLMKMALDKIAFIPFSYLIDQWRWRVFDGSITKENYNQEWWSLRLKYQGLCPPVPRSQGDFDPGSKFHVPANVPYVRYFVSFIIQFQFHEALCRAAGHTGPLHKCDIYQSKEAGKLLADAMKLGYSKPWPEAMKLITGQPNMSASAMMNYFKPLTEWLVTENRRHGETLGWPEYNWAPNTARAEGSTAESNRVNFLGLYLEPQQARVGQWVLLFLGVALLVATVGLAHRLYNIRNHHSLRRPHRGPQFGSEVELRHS
Briefly: In vivo inhibition of lung ACE was observed at 120 min after oral administration of the compound. Type of assay: functional, organism-based. The arrangement: concentration or dose not given beside the values.

For assay [4], the target named is T1, Neprilysin (Mus musculus). Briefly: Inhibition of Neutral Endopeptidase activity was measured by using the displacement of [3H]HACBOGly from mouse kidney after 4 hr oral administration. Also on record: scale not given: the % may be the effect or the level left. An outline of the steps: as §1
The target in assay [5] is T2, Angiotensin-converting enzyme (Mus musculus). Briefly: In vivo inhibition of lung ACE was observed at 240 min after oral administration of the compound. In kind it is functional, organism-based. The arrangement: concentration or dose not given beside the values.
The target is the same in assay [6]. As to the kind of experiment: In vivo inhibition of lung ACE was observed at 30 min after oral administration of the compound. Type of assay: organism-based. Also on record: concentration or dose not given beside the values.
Assay [7] addresses T1, Neprilysin (Mus musculus). As to the kind of experiment: Inhibition of Neutral Endopeptidase activity was measured by using the displacement of [3H]HACBOGly from mouse kidney after 2 hr oral administration. Also on record: scale not given: the % may be the effect or the level left. An outline of the steps:
as §1

The target of assay [8] is T1, Neprilysin (Mus musculus). Briefly: Inhibition of Neutral Endopeptidase activity was measured by using the displacement of [3H]HACBOGly from mouse kidney after 8 hr oral administration. The arrangement: scale not given: the % may be the effect or the level left. Put shortly: as §1
Assay [9] addresses T1, Neprilysin (Mus musculus). Briefly: Inhibition of Neutral Endopeptidase activity was measured by using the displacement of [3H]HACBOGly from mouse kidney after 16h oral administration. The arrangement: scale not given: the % may be the effect or the level left. An outline of the steps:
as §1

Assay [10] has as its target T1, Neprilysin (Mus musculus). As to the kind of experiment: Inhibition of Neutral Endopeptidase activity was measured by using the displacement of [3H]HACBOGly from mouse kidney after 1 hour oral administration. Also on record: scale not given: the % may be the effect or the level left. An outline of the steps: as §1
The target of assay [11] is T2, Angiotensin-converting enzyme (Mus musculus). Briefly: Inhibition of lung Angiotensin Converting Enzyme (ACE) in mouse at a dose of 2.6*10e-5 mol/kg after 20 min oral administration. Put shortly: (§2)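 Prescreen in mice: single oral dose of 2.6 X 10-5 mol/kg of prodrug (thioacetyl and benzyl ester protected, tested as stereoisomer mixtures). Inhibition of binding of a tritiated ACE probe to lung measured 20 and 60 min after dosing. Mean ± SEM of three experiments, three mice each.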

Assay [12] concerns Mus musculus. Briefly: Time course of the in vivo inhibition (percent of control) of lung ACE was observed at 30 min after oral administration of the compound. Type of assay: functional. The arrangement: scale not given: the % may be the effect or the level left.
The subject of assay [13] is Mus musculus. As to the kind of experiment: (§3) In vivo inhibition of lung Angiotensin I converting enzyme in mouse at a dose of 2.6*10e-5 mol/kg after 60 min oral administration. Type of assay: functional. Put shortly: as §2
Assay [14] deals with T2, Angiotensin-converting enzyme (Mus musculus). The description is as §3. In kind it is organism-based. Put shortly:
as §2

Structures are written as SMILES.

In the case of `CCC[C@H](NC(=O)C(CSC(=O)c1ccccc1)C(C)c1ccccc1)C(=O)O` (stereo not given in full), the Control in assay [1] is 70%; in the assay on Mus musculus [2], 52%; in assay [3] it was 49%; in assay [4] it was 46%; in assay [5], 41%; in [6], 69%. This molecule came in with a Control in [7] of 55%.

Consider `CC(c1ccccc1)C(CSC(=O)c1ccccc1)C(=O)N[C@@H](C)C(=O)O` (stereo not given in full), for which the Control in assay [8] is 93%; in [1] it was 100%; in the assay on Mus musculus [2], 66%; in [3], 44%; in assay [4], 100%; in assay [5], 32%. The Control in assay [6] came to 75%; in assay [9], 12%; in assay [7], 100%.

`C[C@H](NC(=O)[C@@H](CSC(=O)C12CC3CC(CC(C3)C1)C2)[C@@H](C)c1ccccc1)C(=O)O`: the Control turned out to be 100% in [10]; 94% in [8]; 54% in the assay on Mus musculus [2]; 42% in [3]; 100% in assay [4]; 37% in assay [5]. The Control was 72% in [6], 10% in [9] and 100% in assay [7].

Take `CC[C@H](NC(=O)C(CSC(=O)c1ccccc1)C(C)c1ccccc1)C(=O)O` (stereo not given in full): the Control in assay [1] was 100%; in the assay on Mus musculus [2] it was 57%; in assay [3], 39%; in [4], 73%; in assay [5], 30%; in assay [6], 73%. This molecule also displayed a Control in [7] of 97%.

For `CC(=O)SCC(C(=O)N[C@@H](C)C(=O)OCc1ccccc1)C(C)c1ccccc1` (stereo not given in full), the Control with Mus musculus [2] was found to be 46%; in assay [3], 21%; in assay [5], 2%; with Mus musculus [12] it was 41%. This molecule also yielded an inhibition in assay [11] of 54%. The molecule also registered an Inhibition in the assay with Mus musculus [13] of 44%.

As for `CC(=O)SCC(C(=O)NCC(=O)OCc1ccccc1)C(C)c1ccccc1` (stereo not given), the inhibition turned out to be 36% in assay [11] and 43% in assay [14].

The values are drawn from ChEMBL document CHEMBL1127630, “New dual inhibitors of neutral endopeptidase and angiotensin-converting enzyme: rational design, bioavailability, and pharmacological responses in experimental hypertension” (J Med Chem, 1994).
